# Measurements from different studies.
# Target: Serine/threonine-protein kinase 36 (STK36, Homo sapiens, UniProt Q9NRP7)
# Residues used in one study (Q9NRP7 1-1315): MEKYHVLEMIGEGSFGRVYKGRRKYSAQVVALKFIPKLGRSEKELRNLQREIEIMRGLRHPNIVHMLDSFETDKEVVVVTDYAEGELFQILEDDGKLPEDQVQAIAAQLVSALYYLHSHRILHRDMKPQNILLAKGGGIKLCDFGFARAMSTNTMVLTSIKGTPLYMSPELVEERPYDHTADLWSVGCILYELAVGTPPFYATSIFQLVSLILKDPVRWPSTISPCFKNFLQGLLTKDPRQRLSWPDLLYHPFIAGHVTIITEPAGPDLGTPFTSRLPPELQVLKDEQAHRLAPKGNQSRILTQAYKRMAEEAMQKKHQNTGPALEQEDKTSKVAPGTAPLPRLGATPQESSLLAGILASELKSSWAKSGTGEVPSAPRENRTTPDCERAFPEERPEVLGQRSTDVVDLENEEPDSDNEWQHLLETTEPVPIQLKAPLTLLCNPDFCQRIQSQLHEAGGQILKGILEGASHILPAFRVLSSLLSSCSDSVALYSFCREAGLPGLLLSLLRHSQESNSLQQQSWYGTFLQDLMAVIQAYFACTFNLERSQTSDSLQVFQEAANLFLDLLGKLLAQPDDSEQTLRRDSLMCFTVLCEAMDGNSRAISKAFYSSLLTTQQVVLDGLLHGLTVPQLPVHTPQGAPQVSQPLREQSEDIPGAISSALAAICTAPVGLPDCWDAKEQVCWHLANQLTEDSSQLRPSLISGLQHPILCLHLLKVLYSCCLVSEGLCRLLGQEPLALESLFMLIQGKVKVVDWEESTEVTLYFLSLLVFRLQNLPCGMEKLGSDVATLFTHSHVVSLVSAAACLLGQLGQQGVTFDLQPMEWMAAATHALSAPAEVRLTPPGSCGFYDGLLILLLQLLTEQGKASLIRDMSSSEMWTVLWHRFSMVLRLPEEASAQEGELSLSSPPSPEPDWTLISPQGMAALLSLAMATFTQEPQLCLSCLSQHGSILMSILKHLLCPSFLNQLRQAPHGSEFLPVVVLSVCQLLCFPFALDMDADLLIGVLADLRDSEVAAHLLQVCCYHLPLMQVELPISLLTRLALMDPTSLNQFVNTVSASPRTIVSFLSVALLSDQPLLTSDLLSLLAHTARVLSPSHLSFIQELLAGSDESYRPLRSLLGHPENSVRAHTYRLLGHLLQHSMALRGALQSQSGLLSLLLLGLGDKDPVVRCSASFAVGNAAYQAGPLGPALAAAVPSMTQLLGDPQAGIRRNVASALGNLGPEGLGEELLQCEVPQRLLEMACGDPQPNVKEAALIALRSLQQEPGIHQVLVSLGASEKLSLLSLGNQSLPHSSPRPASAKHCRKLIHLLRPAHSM
Compound,test,conditions,remaining binding
O=C(Nc1c[nH]nc1C(=O)NC1CCNCC1)c1cc(F)cc(F)c1,"binding, competition with immobilised ligand",1 µM,100%
O=C(c1ccc(Nc2ncc(Cl)c(-c3ccc(Cl)s3)n2)cc1)N1CCC(N2CCCC2)CC1,"binding, competition with immobilised ligand",1 µM,3.9%
COc1cccc(CNC(=O)c2nc3scc(COCc4ccc(C(=O)O)cc4)c3c(=O)[nH]2)c1,"cell-free assay, competition with immobilised ligand",1 µM,100%
O=C(NCCCN1CCOCC1)c1ccc(Nc2nccc(-c3cc4ccccc4s3)n2)cc1,"binding, competition with immobilised ligand",1 µM,27%
COc1ncc2cc3ccccc3nc2c1C#N,"cell-free assay, competition with immobilised ligand",5 µM,88%
CN(C)c1ncc(F)c(-c2cnn3ncccc23)n1,binding,1 µM,100%
c1cncc(-c2cccc(Nc3nccc(NC4CCCCC4)n3)c2)c1,"binding, competition with immobilised ligand",10 µM,49%
COc1cnc(Nc2cccc(S(N)(=O)=O)c2)nc1N1CCN(c2ccccc2)C(=O)C1,"binding, competition with immobilised ligand",1 µM,100%
CCC(=O)N[C@@H]1CC[C@H](C(=O)N(C)c2ccc(-c3nc4ccccc4o3)cc2)C1,"cell-free assay, competition with immobilised ligand",1 µM,82%
C[C@@H]1CCN(c2nccc(-c3cnn4ncccc34)n2)C1,binding,1 µM,87%
Cc1cnc(Nc2ccc(C(=O)N3CCC(N4CCCC4)CC3)cc2)nc1-c1cc2ccccc2s1,"binding, competition with immobilised ligand",1 µM,3.6%
N[C@@H]1CCN(c2nccc(-c3cnn4ncccc34)n2)C1,binding,1 µM,77%
C=CC(=O)N1CCC(C(=O)NCC(=O)N2CCN(c3nc(-c4cnc(N)nc4C(F)F)nc(N4CCOCC4)n3)CC2)CC1,"binding, competition with immobilised ligand",1 µM,95%
c1ccc(N2CCN(Cc3nc4ccccc4[nH]3)CC2)nc1,"binding, competition with immobilised ligand",1 µM,84%
FC(F)(F)Oc1cccc(-c2cnc3ccc(-c4ccncc4)nn23)c1,"binding, competition with immobilised ligand",5 µM,95%
F[C@@H]1CCN(c2nccc(-c3cnn4ncccc34)n2)C1,binding,1 µM,90%
Cc1cc(-n2nc(Cc3cc(F)cc(C(F)(F)F)c3)nc2C)ccc1C(N)=O,"cell-free assay, competition with immobilised ligand",1 µM,100%
CC1CCCN1c1nccc(-c2cnn3ncccc23)n1 (stereo not shown),binding,1 µM,100%
Cc1c[nH]c2nccc(Oc3c(F)cc(Nc4cc(Cl)nc(N)n4)cc3F)c12,"cell-free assay, competition with immobilised ligand",0.1 µM,85%
CN(c1nccc(-c2cnn3ncccc23)n1)C1CC1,binding,1 µM,100%
CO[C@H]1CC[C@H](CNc2ccc(S(=O)(=O)NC(=O)c3ccc(N4CCN(CC5=C(c6ccc(Cl)cc6)CC(C)(C)CC5)CC4)cc3Oc3cnc4[nH]ccc4c3)cc2[N+](=O)[O-])CC1,"cell-free assay, competition with immobilised ligand",1 µM,71%
COc1cnc(Nc2cccc(S(N)(=O)=O)c2)nc1N1CCN(c2ccccc2)CC1,"binding, competition with immobilised ligand",1 µM,88%
